Results as given in publication PMC10193422 (ACS Omega, 2023).
≈ marks a conversion by molar mass, not a printed value.

What was measured:
Candida albicans = conditions: cited from earlier work
Candida tropicalis 2718 = assay: MIC, CLSI broth microdilution; type: cell-based; conditions: Candida tropicalis, 2718, 24 h, read-out: MIC C. tro 2718
Outline: (§1)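 CLSI broth microdilution (M27-A3 and M60). Strains are kept frozen in YPD with 40% glycerol, passaged twice on Sabouraud dextrose agar at 30 °C, then grown overnight in YPD at 30 °C with shaking. Test compound is dissolved in DMSO, serially diluted in growth medium, inoculated, and incubated at 30 °C. Candida spp. are read at 24 h, C. glabrata at 48 h and C. neoformans at 72 h. MIC is the first well with ≥50% growth reduction versus the drug-free well.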

[1] = test system: Aspergillus fumigatus 7544; assay: MIC, CLSI broth microdilution; type: cell-based; conditions: Aspergillus fumigatus, 7544, 48 h, read-out: MIC A. fum 7544
Outline: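 Mould MIC by CLSI broth microdilution (M27-A3 and M60). The strain comes from a frozen YPD/40% glycerol stock. Test compound is dissolved in DMSO and serially diluted in growth medium. Wells are inoculated and incubated at 35 °C for 48 h. MIC is the first well with ≥50% growth reduction versus the drug-free control.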

Candida albicans SC5314 = assay: MIC, CLSI broth microdilution; type: cell-based; conditions: SC5314, 24 h, read-out: MIC C. alb SC5314
Outline: as §1

[2] = test system: Cryptococcus neoformans H99; assay: MIC, CLSI broth microdilution; type: cell-based; conditions: H99, 72 h, read-out: MIC C. neo H99
Outline: as §1

Hemolysis assay = type: cell-based; conditions: rabbit, rabbit red blood cell suspension
C. auris 887 = assay: MIC against drug-resistant C. auris clinical isolate; type: cell-based, Candida auris; conditions: Candidozyma auris, 887, 24 h, read-out: MIC C. aur 887
C. auris BS12372 = assay: as above; type: cell-based, Candida auris; conditions: Candidozyma auris, BS12372, 24 h, read-out: MIC C. aur BS12372
C. auris D12 = assay: as above; type: cell-based, Candida auris; conditions: Candidozyma auris, D12, 24 h, read-out: MIC C. aur D12
C. auris 789 = assay: as above; type: cell-based, Candida auris; conditions: Candidozyma auris, 789, 24 h, read-out: MIC C. aur 789
C. auris 791 = assay: as above; type: cell-based, Candida auris; conditions: Candidozyma auris, 791, 24 h, read-out: MIC C. aur 791
C. auris 888 = assay: as above; type: cell-based, Candida auris; conditions: Candidozyma auris, 888, 24 h, read-out: MIC C. aur 888
[3] = test system: sterol composition in C. albicans SC5314; assay: Sterol composition analysis by GC-MS; type: cell-based, Candida albicans; conditions: compounds at 0.008 μg/mL, FLC at 8 μg/mL

SMILES | MIC against Candida albicans (Candida albicans) | MIC (Candida tropicalis 2718) | MIC [1] | MIC (Candida albicans SC5314) | MIC [2] | hemolysis at 1 h, 32 μg/mL (Hemolysis assay) | hemolysis at 1 h, 64 μg/mL (Hemolysis assay) | MIC (C. auris 887) | MIC (C. auris BS12372) | MIC (C. auris D12) | MIC (C. auris 789) | MIC (C. auris 791) | MIC (C. auris 888) | ergosterol content in treated cells [3]
C[C@@H](c1ncncc1F)[C@](O)(Cn1cncn1)c1ccc(F)cc1F [VOC, voriconazole] | 0.06 µg/mL (≈ 0.172 µM) | < 0.008 µg/mL | 0.125 µg/mL (≈ 0.358 µM) | < 0.008 µg/mL | 0.0625 µg/mL (≈ 0.179 µM) | – | – | – | – | – | – | – | – | –
C[C@@H]1[C@H](O)[C@@H](C)/C=C/C=C/C=C/C=C/C=C/C=C/C=C/[C@H](O[C@@H]2O[C@H](C)[C@@H](O)[C@H](N)[C@@H]2O)C[C@@H]2O[C@](O)(C[C@@H](O)C[C@@H](O)[C@H](O)CC[C@@H](O)C[C@@H](O)CC(=O)O[C@H]1C)C[C@H](O)[C@H]2C(=O)O [AmB, amphotericin B] | – | – | – | – | – | 26.8% | 100% | – | – | – | – | – | – | –
CC[C@@H]([C@H](C)O)n1ncn(-c2ccc(N3CCN(c4ccc(OC[C@@H]5CO[C@@](Cn6cncn6)(c6ccc(F)cc6F)C5)cc4)CC3)cc2)c1=O [POS, posaconazole] | – | < 0.008 µg/mL | 0.125 µg/mL (≈ 0.178 µM) | < 0.008 µg/mL | < 0.008 µg/mL | – | – | – | – | – | – | – | – | –
O[C@@](Cn1cnnn1)(c1ccc(F)cc1F)C(F)(F)c1ccc(-c2ccc(OCC(F)(F)F)cc2)cn1 [OTC, oteseconazole] | – | < 0.008 µg/mL | > 64 µg/mL | < 0.008 µg/mL | < 0.008 µg/mL | – | – | 4 µg/mL (≈ 7.58 µM) | < 0.0625 µg/mL | 0.25 µg/mL (≈ 0.474 µM) | 2 µg/mL (≈ 3.79 µM) | 8 µg/mL (≈ 15.2 µM) | 8 µg/mL (≈ 15.2 µM) | –
OC(Cn1cncn1)(Cn1cncn1)c1ccc(F)cc1F [FLC, fluconazole] | – | < 0.125 µg/mL | > 64 µg/mL | 0.25 µg/mL (≈ 0.816 µM) | 8 µg/mL (≈ 26.1 µM) | – | – | > 64 µg/mL | > 64 µg/mL | > 64 µg/mL | > 64 µg/mL | > 64 µg/mL | > 64 µg/mL | almost completely depleted
